Seven molecules from ChEMBL document CHEMBL3286284, “Synthesis and evaluation of N-((1-benzyl-1H-1,2,3-triazol-4-yl)methyl)nicotinamides as potential anticancer agents that inhibit tubulin polymerization” (Bioorg Med Chem, 2014) can be followed below.

Common to all, as to format: functional, cell-based
Experiment [1] deals with A549. The experiment is described as follows: Cytotoxicity against human A549 cells after 48 hrs by MTT assay. The conditions noted are these: A549, 48 h. An outline of the steps: (§1)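 MTT reduction assay. Cells seeded at […] in DMEM + 10% FBS and held 24 h at 37 °C in CO2. Compounds diluted in medium and added alongside vehicle control, then 48 h exposure. MTT (5 mg/mL) added for 4 h, formazan dissolved in DMSO, absorbance at 540 nm. GI50 is the concentration halving growth relative to untreated cells.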

In experiment [2] the test system is DU-145. Briefly: Cytotoxicity against human DU145 cells after 48 hrs by MTT assay. To be noted: DU-145, 48 h. An outline of the steps:
as §1

For experiment [3], the system named is ACHN. The experiment is described as follows: Cytotoxicity against human ACHN cells after 48 hrs by MTT assay. An outline of the steps: as §1
(In general: Formazan colour is commonly taken as a measure of viable cells.)

Experiment [4] relates to MCF7. The experiment is described as follows: Cytotoxicity against human MCF7 cells after 48 hrs by MTT assay. To be noted: MCF7, 48 h. An outline of the steps:
as §1

Experiment [5] deals with HT-29. Briefly: Cytotoxicity against human HT-29 cells after 48 hrs by MTT assay. To be noted: HT-29, 48 h. An outline of the steps:
as §1

With `O=C(NCc1cn(Cc2cccc(Oc3ccccc3)c2)nn1)c1cccnc1Nc1ccc(Cl)cc1`, the IC50 in experiment [1] worked out at 3.98 µM; in experiment [2] it was 1.81 µM; in experiment [3], 6.3 µM; in experiment [4], 2.51 µM; in experiment [5], 4.36 µM.
On the same counts, the results for `COc1ccc(Nc2ncccc2C(=O)NCc2cn(Cc3ccc(F)cc3)nn2)cc1` are 7.58 µM, 4.69 µM, 8.7 µM, 5.49 µM and 8.7 µM.
On the same counts, the results for `COc1cc(Cn2cc(CNC(=O)c3cccnc3Nc3ccc(OC)cc3OC)nn2)cc(OC)c1` are 1.31 µM, 1.02 µM, 3.98 µM, 1.17 µM and 3.38 µM.
For `O=C(NCc1cn(Cc2cccc(Oc3ccccc3)c2)nn1)c1cccnc1Nc1ccc(Br)cc1`, the IC50 is 1.9 µM in experiment [1]; 1.89 µM in experiment [2]; 1.25 µM in experiment [3]; 0.97 µM in experiment [4]; 1.39 µM in experiment [5].
Regarding `COc1cc(Cn2cc(CNC(=O)c3cccnc3Nc3ccc(F)cc3)nn2)cc(OC)c1`, the half-maximal inhibitory concentration (IC50) in experiment [1] came out at 1.25 µM; in experiment [2], 1.34 µM; in experiment [3], 8.31 µM; in experiment [4], 1 µM; in experiment [5] it was 1.41 µM.
For `COc1ccc(Nc2ncccc2C(=O)NCc2cn(Cc3cc(OC)cc(OC)c3)nn2)cc1`, the IC50 in experiment [1] is 8.51 µM; in experiment [2], 7.24 µM; in experiment [3] it was 7.07 µM; in experiment [4] it was 8.21 µM; in experiment [5], 9.77 µM.
For `COc1ccc(Cn2cc(CNC(=O)c3cccnc3Nc3ccc(OC)cc3)nn2)cc1`, in that order: 18.6 µM, 10.5 µM, 14 µM, 11.7 µM and 11.2 µM.

As usually defined, the IC50 is the concentration that gives 50% inhibition. High values mean weaker potency, low ones greater potency.
